Laboratory results as given in ChEMBL document CHEMBL2417446, “Atropisomeric 4-phenyl-4H-1,2,4-triazoles as selective glycine transporter 1 inhibitors” (J Med Chem, 2013).
In brackets after ≈: the same amount, converted by molar mass.

Experiments:
[1] = target: T1, Sodium- and chloride-dependent glycine transporter 1 (Rattus norvegicus, UniProt P28572); test: Displacement of [3H]glycine from GlyT1 in rat C6 glioma cells incubated for 30 mins prior to substrate addition measured after 10 mins by scintillation counting analysis; format: cell-based
T1 sequence (P28572 whole entry): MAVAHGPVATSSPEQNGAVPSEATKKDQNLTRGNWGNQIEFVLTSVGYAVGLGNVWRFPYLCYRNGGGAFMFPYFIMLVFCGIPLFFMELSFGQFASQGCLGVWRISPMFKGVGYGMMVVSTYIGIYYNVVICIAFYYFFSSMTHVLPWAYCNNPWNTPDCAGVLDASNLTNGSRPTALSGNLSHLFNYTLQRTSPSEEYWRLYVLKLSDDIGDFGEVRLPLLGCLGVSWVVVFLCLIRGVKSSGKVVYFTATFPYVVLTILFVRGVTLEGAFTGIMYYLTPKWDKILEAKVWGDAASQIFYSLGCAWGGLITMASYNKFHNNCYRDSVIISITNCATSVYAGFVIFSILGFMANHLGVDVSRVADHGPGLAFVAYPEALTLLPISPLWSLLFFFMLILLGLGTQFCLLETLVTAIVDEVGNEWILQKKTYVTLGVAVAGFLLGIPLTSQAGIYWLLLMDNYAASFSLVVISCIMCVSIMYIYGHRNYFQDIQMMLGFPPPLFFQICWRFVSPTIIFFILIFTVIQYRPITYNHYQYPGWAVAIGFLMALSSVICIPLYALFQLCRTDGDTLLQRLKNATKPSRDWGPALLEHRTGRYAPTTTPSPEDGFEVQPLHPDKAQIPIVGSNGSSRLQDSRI

[2] = target: T2, Sodium- and chloride-dependent glycine transporter 2 (Rattus norvegicus, UniProt P58295); test: Displacement of [3H]glycine from GlyT2 in Wistar rat brainstem cells after 10 mins by scintillation counting analysis; format: cell-based
T2 sequence (P58295 whole entry): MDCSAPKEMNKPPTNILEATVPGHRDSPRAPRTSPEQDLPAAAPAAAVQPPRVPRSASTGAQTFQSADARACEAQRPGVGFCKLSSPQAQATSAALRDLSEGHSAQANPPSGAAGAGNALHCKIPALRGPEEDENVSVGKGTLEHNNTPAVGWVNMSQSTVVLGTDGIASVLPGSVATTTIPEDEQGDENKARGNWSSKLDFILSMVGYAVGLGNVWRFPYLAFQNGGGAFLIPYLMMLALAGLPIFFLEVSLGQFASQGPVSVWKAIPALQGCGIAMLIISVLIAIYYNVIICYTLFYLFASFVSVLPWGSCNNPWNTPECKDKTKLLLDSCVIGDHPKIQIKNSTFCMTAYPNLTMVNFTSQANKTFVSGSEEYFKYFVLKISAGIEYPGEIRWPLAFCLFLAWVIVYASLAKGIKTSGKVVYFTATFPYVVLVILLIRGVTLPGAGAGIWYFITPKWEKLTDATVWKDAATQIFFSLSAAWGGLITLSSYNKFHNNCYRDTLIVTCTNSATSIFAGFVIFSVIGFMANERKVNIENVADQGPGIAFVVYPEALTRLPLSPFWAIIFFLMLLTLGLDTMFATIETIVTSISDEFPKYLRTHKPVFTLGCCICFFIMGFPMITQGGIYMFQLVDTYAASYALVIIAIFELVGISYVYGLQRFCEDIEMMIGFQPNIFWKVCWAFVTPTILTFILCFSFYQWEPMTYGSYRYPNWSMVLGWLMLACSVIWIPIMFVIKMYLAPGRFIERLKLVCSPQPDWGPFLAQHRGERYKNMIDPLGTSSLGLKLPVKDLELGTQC

[3] = target: T3, Sodium- and chloride-dependent glycine transporter 1 (Rattus norvegicus) (UniProt P28572); conditions: C6 glioma, 10 uM
T3 sequence (whole entry): T1 sequence (P28572 whole entry)

[4] = Aqueous solubility of the compound at pH 6.8 after 20 hrs by HPLC analysis; format: physicochemical; conditions: buffer; for solubility: pH 6.8, 20 h, 20 h; for solubility at 20 h: pH 6.8
MDR1 = test: (§1) Apparent permeability from apical to basolateral side in pig LLC-PK1 cells expressing MDR1 after 2 hrs by LC-MS/MS analysis; format: ADME, cell-based, Sus scrofa; conditions: LLC-PK1
Summary of the method: (§2)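 Transport in LLC-PK1 cells and in LLC-GA5-COL150 cells (LLC-PK1 transfected with human MDR1). Papp = amount transported divided by initial donor concentration. Efflux ratio compares the Papp of the two directions (BA/AB).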

[5] = Ratio of brain to plasma in ddY mouse at 1 mg/kg, iv by LC-MS analysis; format: ADME, organism-based; set-up: dose 1 mg/kg, route intravenous; conditions: read-out: BPR
[6] = Intrinsic clearance in human liver microsomes after 30 mins by LC-MS/MS analysis; format: ADME, Microsome; conditions: read-out: CLH
Summary of the method: (§3)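 Liver microsome CLint was run in duplicate.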

[7] = Intrinsic clearance in ddY mouse liver microsomes by LC-MS/MS analysis; format: ADME, Microsome; conditions: read-out: CLH; summary of the method: as §3
[8] = Lipophilicity, log D of the compound at pH 7.4; format: physicochemical; conditions: buffer
[9] = Half life in cynomolgus monkey at 1 mg/kg, iv by LC/MS analysis; format: ADME, organism-based, Macaca fascicularis; set-up: dose 1 mg/kg, route intravenous; conditions: in vivo
Summary of the method: (§4)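 Single dose given iv at 1 mg/kg or po at 3 mg/kg; each value is the mean of n = 3 measurements.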

[10] = AUC in cynomolgus monkey at 1 mg/kg, iv by LC/MS analysis; format: ADME, organism-based, Macaca fascicularis; set-up: dose 1 mg/kg, route intravenous; conditions: plasma; summary of the method: as §4
[11] = Oral bioavailability in cynomolgus monkey at 3 mg/kg by LC/MS analysis; format: ADME, organism-based, Macaca fascicularis; conditions: in vivo; summary of the method: as §4
[12] = Plasma clearance in cynomolgus monkey at 1 mg/kg, iv by LC/MS analysis; format: ADME, organism-based, Macaca fascicularis; set-up: dose 1 mg/kg, route intravenous; summary of the method: as §4
[13] = AUC in cynomolgus monkey at 3 mg/kg, po by LC/MS analysis; format: ADME, organism-based, Macaca fascicularis; set-up: dose 3 mg/kg, route oral; conditions: plasma; summary of the method: as §4
[14] = Volume of distribution at steady state in cynomolgus monkey at 1 mg/kg, iv by LC/MS analysis; format: ADME, organism-based, Macaca fascicularis; set-up: dose 1 mg/kg, route intravenous; conditions: in vivo, read-out: Vdss
Summary of the method: (§5)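 Single intravenous dose as a pharmacokinetic study, with each parameter reported as the mean of n = 3 measurements.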

[15] = Volume of distribution at steady state in ddY mouse at 1 mg/kg, iv by LC/MS analysis; format: ADME, organism-based; set-up: dose 1 mg/kg, route intravenous; conditions: in vivo, read-out: Vdss; summary of the method: as §5
[16] = AUC in ddY mouse at 3 mg/kg, po by LC/MS analysis; format: ADME, organism-based; set-up: dose 3 mg/kg, route oral; conditions: plasma; summary of the method: as §4
[17] = Plasma clearance in ddY mouse at 1 mg/kg, iv by LC/MS analysis; format: ADME, organism-based; set-up: dose 1 mg/kg, route intravenous; summary of the method: as §4
[18] = Cmax in cynomolgus monkey at 3 mg/kg, po by LC/MS analysis; format: ADME, organism-based, Macaca fascicularis; set-up: dose 3 mg/kg, route oral; conditions: in vivo; summary of the method: as §4
[19] = AUC in ddY mouse at 1 mg/kg, iv by LC/MS analysis; format: ADME, organism-based; set-up: dose 1 mg/kg, route intravenous; conditions: plasma; summary of the method: as §4
[20] = Cmax in ddY mouse at 3 mg/kg, po by LC/MS analysis; format: ADME, organism-based; set-up: dose 3 mg/kg, route oral; conditions: in vivo; summary of the method: as §4
[21] = Oral bioavailability in ddY mouse at 3 mg/kg by LC/MS analysis; format: ADME, organism-based; conditions: in vivo; summary of the method: as §4
LLC-PK1 = test: as §1; format: ADME, cell-based, Sus scrofa; conditions: llc-pk1, 2 h, 2 h; summary of the method: as §2
[22] = Half life in ddY mouse at 1 mg/kg, iv by LC/MS analysis; format: ADME, organism-based; set-up: dose 1 mg/kg, route intravenous; conditions: in vivo; summary of the method: as §4
[23] = Intrinsic clearance in cynomolgus monkey liver microsomes after 30 mins by LC-MS/MS analysis; format: ADME, Macaca fascicularis, Microsome; conditions: read-out: CLH; summary of the method: as §3

Cc1nnc(-c2ccc(-c3cccnc3)cc2)n1-c1ccccc1F
IC50 [1]: 7 µM

Cc1nnc(-c2ccc(-c3ccccn3)cc2)n1-c1ccccc1F
IC50 [2]: 1.6 µM | IC50 [1]: 0.86 µM

CCc1nnc(-c2ccc(-c3ccccc3)cc2)n1-c1cccc(C(F)(F)F)c1C
inhibition [3]: 38% | IC50 [1]: > 10 µM

CCc1nnc(N2CCN(c3ccccc3)CC2)n1-c1ccccc1F
IC50 [1]: 2.6 µM

CCc1nnc(C2CCN(c3ccccc3)CC2)n1-c1ccccc1F
IC50 [1]: 6.6 µM

CCc1nnc(-c2ccc(-c3ccccc3)cc2)n1-c1cccc(COC)c1C
IC50 [1]: 2.4 µM

CCc1nnc(-c2ccc(-c3ccccc3)nc2)n1-c1cccc(C#N)c1C
solubility [4]: 98 µM (≈ 35.8 µg/mL) | Papp A→B at 2 h (MDR1): 29.6 ×10⁻⁶ cm/s | Kp [5]: 0.7

CCc1nnc(-c2ccc(-c3ccccc3)cc2)n1-c1cccc(Br)c1C
IC50 [1]: 2.2 µM

CCc1nnc(-c2ccc(-c3ccccc3)cc2)n1-c1cccc(N(C)C)c1C
IC50 [1]: 3.1 µM

CCc1nnc(-c2ccc(-c3ccccc3)cc2)n1-c1cccc(CN(C)C)c1C
IC50 [1]: 29 µM

CCc1nnc(-c2ccc(-c3ccccc3)cc2)n1-c1cccc(C(N)=O)c1C
IC50 [1]: 3.9 µM

CCc1nnc(N2CCC(c3ccccc3)CC2)n1-c1ccccc1F
IC50 [1]: 3.7 µM

CCc1nnc(-c2ccc(-c3ccccc3)cc2)n1-c1ccccc1F
solubility at 20 h [4]: < 1 µM

CCc1nnc(-c2ccc(-c3ccccc3)cc2)n1-c1cccc2cnccc12
CLint scaled [6]: 374 mL/min/kg | CLint scaled [7]: > 1000 mL/min/kg | solubility at 20 h [4]: 5 µM (≈ 1.88 µg/mL) | logD [8]: 4.1 | Papp A→B at 2 h (MDR1): 25.6 ×10⁻⁶ cm/s

CCc1nnc(-c2ccc(-c3ccccc3)cc2)n1-c1cccc(Cl)c1C
IC50 [1]: 2.2 µM

CCc1nnc(-c2ccc(-c3ccccc3)cc2)n1-c1cccc(C#N)c1C
CLint scaled [6]: 126 mL/min/kg | CLint scaled [7]: > 1000 mL/min/kg | solubility at 20 h [4]: < 1 µM | logD [8]: 4.1 | Papp A→B at 2 h (MDR1): 27.5 ×10⁻⁶ cm/s

CCc1nnc(-c2ccc(-c3ccccc3)nc2)n1-c1ccccc1F
solubility at 20 h [4]: 31 µM (≈ 10.7 µg/mL)

CCc1nnc(-c2ccc(-c3ccccc3)nc2)n1-c1cccc(C#N)c1C (atropisomer S)
solubility at 20 h [4]: 94 µM (≈ 34.4 µg/mL)

CCc1nnc(-c2ccc(-c3ccccc3)cc2)n1-c1cccc(CC#N)c1C
IC50 [1]: 2.8 µM

Cc1nnc(-c2ccc(-c3ccncc3)cc2)n1-c1ccccc1F
IC50 [1]: 5.9 µM

CCc1nnc(-c2ccc(-c3ccccc3)nc2)n1-c1cccc(C#N)c1C (atropisomer R)
half-life [9]: 2.4 h | AUC [10]: 875 ng·h/mL | bioavailability [11]: 23% | CLint scaled [6]: 55 mL/min/kg | clearance [12]: 21 mL/min/kg | AUC [13]: 522 ng·h/mL | Vd [14]: 3.4 L/kg | Vd [15]: 1 L/kg | CLint scaled [7]: 787 mL/min/kg | AUC [16]: 235 ng·h/mL | clearance [17]: 67 mL/min/kg | solubility [4]: 95 µM (≈ 34.7 µg/mL) | Cmax [18]: 141 ng/mL | AUC [19]: 248 ng·h/mL | Cmax [20]: 319 ng/mL | logD [8]: 3 | bioavailability [21]: 32% | Papp (LLC-PK1): 35.4 ×10⁻⁶ cm/s | half-life [22]: 0.22 h | CLint scaled [23]: 162 mL/min/kg

CCc1nnc(-c2ccc(-c3ccccc3)cc2)n1-c1cccc(C(=O)OC)c1C
IC50 [1]: 5.1 µM
